Data taken from ChEMBL document CHEMBL3098071, “Synthesis and evaluation of novel azoles as potent antifungal agents” (2014).
In brackets after ≈: the same amount, converted by molar mass.

Legend:
Format in all cases: functional
Nannizzia gypsea = assay: Antimicrobial activity against Microsporum gypseum by broth microdilution method
Aspergillus fumigatus = assay: Antimicrobial activity against Aspergillus fumigatus by broth microdilution method
Trichophyton rubrum = assay: Antimicrobial activity against Trichophyton rubrum by broth microdilution method
Nakaseomyces glabratus = assay: Antimicrobial activity against Candida glabrata by broth microdilution method
Cryptococcus neoformans = assay: Antimicrobial activity against Cryptococcus neoformans after 72 hrs by broth microdilution method
In short: (§1)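 Broth microdilution in 96-well plates following NCCLS methods. Compounds were dissolved in DMSO, serially diluted in growth medium, inoculated and incubated at 35°C. MIC read at 24 h for Candida albicans and at 72 h for Cryptococcus neoformans. MIC80 is the first well with about 80% less growth than the drug-free well. Values are means of three replicate tests.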

Candida parapsilosis = assay: Antimicrobial activity against Candida parapsilosis by broth microdilution method; conditions: Lodderomyces parapsilosis
Candida albicans [1] = assay: Antimicrobial activity against Candida albicans SC5314 after 24 hrs by broth microdilution method; conditions: SC5314, 24 h; in short: as §1
Candida albicans [2] = assay: Antimicrobial activity against Candida albicans Y0109 after 24 hrs by broth microdilution method; conditions: Y0109, 24 h; in short: as §1
Candida albicans [3] = assay: Ratio of voriconazole MIC80 to compound MIC80 for Candida albicans SC5314
Candida albicans [4] = assay: Ratio of itraconazole MIC80 to compound MIC80 for Candida albicans SC5314

| Structure (SMILES) | MIC80 (Nannizzia gypsea) | MIC80 (Aspergillus fumigatus) | MIC80 (Trichophyton rubrum) | MIC80 (Nakaseomyces glabratus) | MIC80 (Cryptococcus neoformans) | MIC80 (Candida parapsilosis) | MIC80 (Candida albicans [1]) | MIC80 (Candida albicans [2]) | Ratio (Candida albicans [3]) | Ratio (Candida albicans [4]) |
| --- | --- | --- | --- | --- | --- | --- | --- | --- | --- | --- |
| O=[N+]([O-])c1ccc(-c2nnc(SCCCN3CCN(CC(O)(Cn4cncn4)c4ccc(F)cc4F)CC3)o2)cc1 (stereo not drawn) | 1 µg/mL (≈ 1.7 µM) | > 64 µg/mL | 1 µg/mL (≈ 1.7 µM) | 0.125 µg/mL (≈ 0.213 µM) | 0.25 µg/mL (≈ 0.426 µM) | 0.125 µg/mL (≈ 0.213 µM) | 0.25 µg/mL (≈ 0.426 µM) | 0.125 µg/mL (≈ 0.213 µM) |  |  |
| N#Cc1ccccc1-c1nnc(SCCCN2CCN(CC(O)(Cn3cncn3)c3ccc(F)cc3F)CC2)o1 (stereo not drawn) | 1 µg/mL (≈ 1.76 µM) | > 64 µg/mL | 0.25 µg/mL (≈ 0.441 µM) | 0.125 µg/mL (≈ 0.221 µM) | 0.25 µg/mL (≈ 0.441 µM) | 0.25 µg/mL (≈ 0.441 µM) | 0.125 µg/mL (≈ 0.221 µM) | 0.125 µg/mL (≈ 0.221 µM) |  |  |
| N#Cc1cccc(-c2nnc(SCCCN3CCN(CC(O)(Cn4cncn4)c4ccc(F)cc4F)CC3)o2)c1 (stereo not drawn) | 1 µg/mL (≈ 1.76 µM) | > 64 µg/mL | 0.25 µg/mL (≈ 0.441 µM) | 0.25 µg/mL (≈ 0.441 µM) | 0.25 µg/mL (≈ 0.441 µM) | 0.25 µg/mL (≈ 0.441 µM) | 0.125 µg/mL (≈ 0.221 µM) | 0.125 µg/mL (≈ 0.221 µM) |  |  |
| OC(CN1CCNCC1)(Cn1cncn1)c1ccc(F)cc1F (stereo not drawn) | 16 µg/mL (≈ 49.5 µM) | > 64 µg/mL | 1 µg/mL (≈ 3.09 µM) | 0.25 µg/mL (≈ 0.773 µM) | 4 µg/mL (≈ 12.4 µM) | 2 µg/mL (≈ 6.19 µM) | 0.5 µg/mL (≈ 1.55 µM) | 1 µg/mL (≈ 3.09 µM) |  |  |
| OC(CN1CCN(CCCSc2nnc(-c3ccccc3)o2)CC1)(Cn1cncn1)c1ccc(F)cc1F (stereo not drawn) | 1 µg/mL (≈ 1.85 µM) | > 64 µg/mL | 0.25 µg/mL (≈ 0.462 µM) | 0.0625 µg/mL (≈ 0.115 µM) | 0.0625 µg/mL (≈ 0.115 µM) | 0.0625 µg/mL (≈ 0.115 µM) | 0.0156 µg/mL (≈ 0.0288 µM) | 0.0156 µg/mL (≈ 0.0288 µM) |  |  |
| OC(CN1CCN(CCCSc2nnc(-c3ccccc3F)o2)CC1)(Cn1cncn1)c1ccc(F)cc1F (stereo not drawn) | 1 µg/mL (≈ 1.79 µM) | > 64 µg/mL | 0.0625 µg/mL (≈ 0.112 µM) | 0.0625 µg/mL (≈ 0.112 µM) | 0.0625 µg/mL (≈ 0.112 µM) | 0.25 µg/mL (≈ 0.447 µM) | 0.0625 µg/mL (≈ 0.112 µM) | 0.0156 µg/mL (≈ 0.0279 µM) |  |  |
| OC(CN1CCN(CCCSc2nnc(-c3cccc(F)c3)o2)CC1)(Cn1cncn1)c1ccc(F)cc1F (stereo not drawn) | 1 µg/mL (≈ 1.79 µM) | > 64 µg/mL | 0.0625 µg/mL (≈ 0.112 µM) | 0.0625 µg/mL (≈ 0.112 µM) | 0.0625 µg/mL (≈ 0.112 µM) | 0.25 µg/mL (≈ 0.447 µM) | 0.0039 µg/mL (≈ 0.00697 µM) | 0.0625 µg/mL (≈ 0.112 µM) | 16 | 64 |
| OC(CN1CCN(CCCSc2nnc(-c3ccc(F)cc3)o2)CC1)(Cn1cncn1)c1ccc(F)cc1F (stereo not drawn) | 4 µg/mL (≈ 7.15 µM) | > 64 µg/mL | 0.0625 µg/mL (≈ 0.112 µM) | 0.25 µg/mL (≈ 0.447 µM) | 0.25 µg/mL (≈ 0.447 µM) | 0.25 µg/mL (≈ 0.447 µM) | 0.0156 µg/mL (≈ 0.0279 µM) | 0.25 µg/mL (≈ 0.447 µM) |  |  |
| OC(CN1CCN(CCCSc2nnc(-c3ccccc3Cl)o2)CC1)(Cn1cncn1)c1ccc(F)cc1F (stereo not drawn) | 4 µg/mL (≈ 6.94 µM) | > 64 µg/mL | 0.25 µg/mL (≈ 0.434 µM) | 0.25 µg/mL (≈ 0.434 µM) | 0.25 µg/mL (≈ 0.434 µM) | 0.25 µg/mL (≈ 0.434 µM) | 0.0039 µg/mL (≈ 0.00677 µM) | 0.0039 µg/mL (≈ 0.00677 µM) | 16 | 64 |
| OC(Cn1cncn1)(Cn1cncn1)c1ccc(F)cc1F [FLUCONAZOLE] | 8 µg/mL (≈ 26.1 µM) | 8 µg/mL (≈ 26.1 µM) | > 64 µg/mL | 1 µg/mL (≈ 3.27 µM) | 1 µg/mL (≈ 3.27 µM) | 1 µg/mL (≈ 3.27 µM) | 0.5 µg/mL (≈ 1.63 µM) | 0.5 µg/mL (≈ 1.63 µM) |  |  |
| CCC(C)n1ncn(-c2ccc(N3CCN(c4ccc(OCC5COC(Cn6cncn6)(c6ccc(Cl)cc6Cl)O5)cc4)CC3)cc2)c1=O (stereo not drawn) [ITRACONAZOLE] | 1 µg/mL (≈ 1.42 µM) | 1 µg/mL (≈ 1.42 µM) | 0.5 µg/mL (≈ 0.709 µM) | 0.125 µg/mL (≈ 0.177 µM) | 0.125 µg/mL (≈ 0.177 µM) | 0.125 µg/mL (≈ 0.177 µM) | 0.25 µg/mL (≈ 0.354 µM) | 0.25 µg/mL (≈ 0.354 µM) |  |  |
| CC(=O)N1CCN(c2ccc(OCC3COC(Cn4ccnc4)(c4ccc(Cl)cc4Cl)O3)cc2)CC1 (stereo not drawn) [KETOCONAZOLE] | 2 µg/mL (≈ 3.76 µM) | 2 µg/mL (≈ 3.76 µM) | 8 µg/mL (≈ 15.1 µM) | 8 µg/mL (≈ 15.1 µM) | 4 µg/mL (≈ 7.53 µM) | 8 µg/mL (≈ 15.1 µM) | 4 µg/mL (≈ 7.53 µM) | 8 µg/mL (≈ 15.1 µM) |  |  |
| C[C@@H](c1ncncc1F)[C@](O)(Cn1cncn1)c1ccc(F)cc1F [VORICONAZOLE] | 0.125 µg/mL (≈ 0.358 µM) | 0.0625 µg/mL (≈ 0.179 µM) | 0.25 µg/mL (≈ 0.716 µM) | 0.0625 µg/mL (≈ 0.179 µM) | 0.0156 µg/mL (≈ 0.0447 µM) | 0.0625 µg/mL (≈ 0.179 µM) | 0.0625 µg/mL (≈ 0.179 µM) | 0.0625 µg/mL (≈ 0.179 µM) |  |  |
